SENP6 inh – blocks the human protease SENP6; Q9GZR1; Recombinant SENP6 catalytic domain, aminoluciferin luminescence; inhibition, % at 10 µM; hit rate 1.8% among 330,000; AID 2599;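 active = inhibition above about 50% at the single tested dose, limit read from the data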;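 note: plate controls were DMSO wells with enzyme for no effect and DMSO wells lacking enzyme for full effect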
Target sequence (Q9GZR1 628-1112 limits assumed): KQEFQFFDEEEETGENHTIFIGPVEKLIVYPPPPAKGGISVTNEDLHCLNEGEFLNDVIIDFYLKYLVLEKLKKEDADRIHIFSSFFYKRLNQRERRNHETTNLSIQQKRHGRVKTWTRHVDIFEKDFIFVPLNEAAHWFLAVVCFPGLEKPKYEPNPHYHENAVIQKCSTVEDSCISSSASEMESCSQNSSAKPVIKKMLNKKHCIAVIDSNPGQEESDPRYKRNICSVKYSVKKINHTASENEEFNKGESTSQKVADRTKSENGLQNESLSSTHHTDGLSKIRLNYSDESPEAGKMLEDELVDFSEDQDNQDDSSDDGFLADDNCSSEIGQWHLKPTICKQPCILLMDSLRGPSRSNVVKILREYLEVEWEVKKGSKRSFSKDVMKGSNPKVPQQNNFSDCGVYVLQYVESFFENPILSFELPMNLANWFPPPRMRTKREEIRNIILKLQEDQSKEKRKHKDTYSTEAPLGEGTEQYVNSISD
SENP1 inh – SENP1 (human) catalytic domain inhibition; inhibition, % at 10 µM; hit rate 0.21% among 360,000; Q9P0U3; AID 624204; recombinant SENP1 catalytic domain, CyPet-SUMO1-YPet FRET cleavage;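 active = inhibition at least 30% at 10 µM, raw YFP signal under a set limit, fluorescence ratio 0.5 to 1.5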;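 note: 0% = enzyme with DMSO and 100% = no enzyme wells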
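Assay system: hSENP1 catalytic domain, recombinant. Amount: SENP1 enzyme, 20 pM final. Schedule: 50 min reaction, RT, dark. Technique: FRET, CFP and YFP emission. Control set: no-enzyme wells low, DMSO-plus-enzyme wells high control.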
SENP8 block-1 – blocks the human protease SENP8; purified SENP8, Z-RLRGG-aminoluciferin cleavage, luminescence; inhibition, % at 10 µM; hit rate 1.2% among 330,000; AID 2540; Q96LD8; in the data active = inhibition above about 50%
Apaf1 inhib – inhibitors of human Apaf-1 apoptosome. O14727. hit rate 0.71% among 330,000. inhibition, % at 20 µM. reconstituted apoptosome caspase-3 activity, DEVD-Rh110 fluorescence. AID 489030; active = inhibition of at least 40% at 20 µM;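 note: plate controls were DMSO wells for no effect and DEVD-CHO caspase inhibitor wells for full effect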
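Material: reconstituted apoptosome with Apaf-1, cytochrome c, caspase-9, procaspase-3, dATP; medium: pH 7.5 Hepes buffer with CHAPS, BSA, DTT; also added: cytochrome c and DEVD-Rh110 substrate; timing: 30 min plus 50 min, RT; signal: Rh110 fluorescence intensity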
SENP7 block – inhibitors of human SENP7 protease | AID 434973 | inhibition, % at 5 µM | recombinant SENP7, Z-RLRGG-aminoluciferin luminescence, 40 min | hit rate 1.5% among 330,000 | Q9BQF6;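 active = inhibition above about 50% at the single test dose, limit read from the data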;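 note: plate controls were DMSO with enzyme for no effect and no enzyme buffer wells for full effect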
SENP8 block-2 – blocks human SENP8 cleavage of Nedd8 substrate; recombinant SENP8, Nedd8 substrate fluorescence; AID 602440; hit rate 0.64% among 360,000; inhibition, % at 20 µM; in the data active = inhibition mostly above about 40%, no sharp cut-off; inactive = mostly below about 27%
SENP8 conf – human SENP8 inhibition, confirmed; inhibition, % at 12.5 µM; Recombinant SENP8, Z-RLRGG-aminoluciferin luminescence, 60 min; AID 488912; hit rate 40% among 6,200; shares compounds with SENP7 block;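 active = mean inhibition across replicates above about 50%, limit read from the data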
SENP6 conf – confirmation of human SENP6 protease inhibitors; shares compounds with SENP7 block; recombinant SENP6, Z-RLRGG-aminoluciferin luminescence; inhibition, % at 12.5 µM; hit rate 58% among 6,200; AID 488915
SENP7 conf – human SENP7 inhibition, confirmed; inhibition, % at 12.5 µM; recombinant SENP7, Z-RLRGG-aminoluciferin luminescence, 40 min; shares compounds with SENP7 block; hit rate 69% among 6,200
Casp3 SENP sel – selectivity test for SENP inhibitors: human caspase-3 inhibition; inhibition, % at 12.5 µM; purified caspase-3, Z-DEVD-aminoluciferin luminescence, 60 min; hit rate 60% among 6,200; shares compounds with SENP7 block;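 active = mean inhibition above about 50%, limit read from the data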;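 note: plate controls were enzyme with DMSO for no effect and wells without caspase-3 for full effect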
SENP luc ctr – counter-screen for SENP inhibitors: luminescence interference; shares compounds with SENP7 block; Pre-incubated SENP8/Z-RLRGG-aminoluciferin, luciferase luminescence interference; inhibition, % at 12.5 µM; hit rate 39% among 6,200; AID 488919;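 active = mean inhibition above about 50% when retested at one dose, limit read from the data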;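 note: plate controls were DMSO wells with completed reaction for no effect and substrate without enzyme for full effect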
Active calls of the source: *; i = inactive; . = no result shown. In the library only some 2.9% were active in any assay of this set; here they are far more common.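 Rule for the calls, unless noted: active = mean inhibition above about 50% in the one-dose retest (limit read from the data); inactive = the rest.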

SMILES	SENP6 inh	SENP1 inh	SENP8 block-1	Apaf1 inhib	SENP7 block	SENP8 block-2	SENP8 conf	SENP6 conf	SENP7 conf	Casp3 SENP sel	SENP luc ctr
CN(C(=O)COc1ccc2ccc(=O)oc2c1)C1CCS(=O)(=O)C1 (centres undefined)	12	1	2	9	92*	-291	6	7	10	7	0
O=C(c1ccccc1)c1ccc2nc(-c3ccc(NC(=O)c4ccccc4Br)cc3)[nH]c2c1	-6	0	-3	-5	3	-259	.	.	.	.	.
O=c1oc2c(CN3CCCCC3)c(O)ccc2cc1-c1nc2ccccc2[nH]1	.	-25	.	.	.	-250	.	.	.	.	.
Cc1ccc(-c2nc3ccccn3c2NCc2ccc3c(c2)OCO3)cc1	51*	-34	1	22	-4	-298	29	20	43	26	40
COC(=O)CN=Cc1c(C)[nH]n(-c2ccccc2)c1=O	5	2	7	-11	3	25	.	.	.	.	.
CCN(C(=O)CN(C1=NC2CS(=O)(=O)CC2S1)c1ccc(OC)cc1)c1cccc(C)c1 (centres undefined)	.	-2	.	.	.	5	.	.	.	.	.
Cc1cccc(C#Cc2ccccc2)n1	91*	0	84*	-10	90*	5	-8	73*	96*	82*	8
CSc1nc(N)c2c(n1)N(C)C=NS2(=O)=O	.	0	.	.	.	10	.	.	.	.	.
COc1ccccc1-c1cnc(C(O)c2ccc(C)cc2C)[nH]1 (centres undefined)	.	0	.	.	.	8	.	.	.	.	.
O=C(COC(=O)c1cccs1)c1ccc2ccccc2c1	41	0	63*	20	78*	0	-19	64*	89*	44	54*
COc1cc(OC)cc(C(=O)N=c2sc3ccccc3n2C)c1	0	2	-7	2	51*	-419	-2	3	2	12	10
COc1cc(/C=C2\OC(=O)c3c(OC)cccc32)ccc1O	64*	-18	24	13	47	-402	26	29	82*	58*	68*
O=C(N/N=C/c1c[nH]c2ccccc12)c1ccccc1	-16	0	-18	-14	2	-46	.	.	.	.	.
CCN(CC)c1ccc(NC(=O)Nc2ccccc2)cc1	83*	-1	64*	6	65*	12	36	71*	88*	76*	52*
Cc1ccccc1-c1noc(-c2ccc(O)cc2)n1	98*	4	99*	9	101*	17	99*	100*	102*	98*	97*
Nc1cccc(-c2nc3ccccc3[nH]2)c1	44	1	10	-14	41	-277	.	.	.	.	.
CCC(C)(C)C1CCc2[nH]nc(C(=O)NC(C)C)c2C1 (centres undefined)	1	0	3	7	-7	19	.	.	.	.	.
CCCNC(=O)c1cc(C2CCCN(C(=O)C3CCCCC3)C2)on1 (centres undefined)	.	1	.	.	.	14	.	.	.	.	.
CC(C)(C)S(=O)(=O)N1C[C@H]2CC/C=C\C/C(c3ccccc3)=C\2[C@@H]1CCO	.	-1	.	.	.	12	.	.	.	.	.
O=C(O)COc1ccccc1/C=N/NC(=O)CSc1nnc(SCc2ccc(Cl)cc2)s1	66*	2	45	-4	9	26	36	49	67*	19	3
CC1=CC(=C(C#N)c2nc3ccccc3s2)C=C(C)N1CC1CCCO1 (centres undefined)	82*	-35	26	13	18	34	-4	-5	-1	9	4
COC(=O)C1=C(C)N(Cc2ccccc2)C(=NCC2CC2)N[C@H]1c1ccccc1	-17	-54	-6	38	9	-121	.	.	.	.	.
Nc1ccc2nc(-c3ccc(-c4nc5ccc(N)cc5[nH]4)cc3)[nH]c2c1	1	.	9	-11	0	.	.	.	.	.	.
COC(=O)c1c[nH]n2c(=O)c(Cl)c(C)nc12	64*	-2	34	-16	54*	-13	66*	57*	86*	88*	66*
O=C(Nc1ccsc1C(=O)O)c1cccc(Oc2ccccc2)c1	93*	0	91*	5	28	15	95*	96*	99*	79*	95*
SMILES	SENP6 inh	SENP1 inh	SENP8 block-1	Apaf1 inhib	SENP7 block	SENP8 block-2	SENP8 conf	SENP6 conf	SENP7 conf	Casp3 SENP sel	SENP luc ctr
CSc1ccc(NC(=O)Nc2cc(C)ccn2)cc1	49	0	29	10	78*	18	13	30	31	35	11
CCn1c2ccc(F)cc2c2nnc(NN)nc21	5	3	3	-11	5	25	.	.	.	.	.
CCOc1ccc(C(=O)COC(=O)Cn2[nH]c(=O)c3ccccc3c2=O)cc1	.	0	.	.	.	5	.	.	.	.	.
Cc1sc(NC(=O)c2ccco2)nc1-c1ccccc1	51*	2	26	21	7	-381	47	44	72*	33	61*
Cc1onc(-c2ccccc2Cl)c1C(=O)NCc1cccnc1	-9	5	-4	-5	-11	16	.	.	.	.	.
CCOC(=O)c1cnc(-n2nc(C)cc2C)nc1NC	2	-2	-16	-6	-4	-175	.	.	.	.	.
COc1ccc(-c2nnc(-c3ccc(F)cc3)o2)cc1	58*	0	57*	4	69*	-96	8	9	12	1	8
Cc1ccc(-c2noc(-c3ccccc3Br)n2)cc1	76*	-1	80*	20	90*	16	64*	64*	85*	70*	65*
Cc1ccc(NC(=O)C[n+]2ccn(C3=C([O-])c4ccccc4C3=O)c2)cc1	-1	3	4	3	8	33	.	.	.	.	.
Cc1ccc2nc(N3C(=O)C(O)=C(C(=O)c4ccco4)C3c3cccs3)sc2c1 (centres undefined)	74*	-63	53*	17	46	-62	7	10	29	38	15
O=C(O)c1ccc(/C=N/Nc2ccc(F)cc2F)cc1	101*	-18	96*	-7	99*	-54	99*	100*	103*	98*	99*
COc1ccc(OC)c(NC(=O)COC(=O)c2n[nH]c3ccccc23)c1	4	5	4	-4	0	5	.	.	.	.	.

Compound activity deposited in PubChem BioAssay by Sanford-Burnham Center for Chemical Genomics.
